Experimental data from PMC9973464 (Haematologica, 2022).
Values joined by “and” are separate entries in the source; they are usually repeats but may differ in a detail not shown here. Identical values can stand only once.

Assays:
R/R AML patients = settings: cited from earlier work
[1] = Phase Ib trial: plasma pharmacokinetics; assay type: in vivo, human
patients with R/R AML [2] = experiment: Phase Ib dose-escalation trial of oral mivavotinib: safety, DLT, MTD/RP2D; assay type: in vivo, human
lymphoma patients = settings: target SYK; cited from earlier work
human platelets = experiment: In vitro platelet aggregation assay in platelet rich plasma; assay type: cell-based
patients with R/R AML [3] = experiment: Phase Ib trial: response and antileukemic activity; assay type: in vivo, human
Summary of the method: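 Multicenter, open-label phase Ib dose escalation (3+3) of oral single agent given QD or BID in 28-day cycles until progression or unacceptable toxicity. Started at 60 mg QD with 20 mg increments. Response was judged by Revised IWG AML criteria, with modifications.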

dogs = experiment: Pre-clinical toxicology study, daily oral gavage, dogs; assay type: in vivo; settings: daily oral gavage for 14 days to 3 months
FLT3 = molecular target: T1, FLT3 (Homo sapiens, UniProt P36888); experiment: Plasma inhibitory activity; assay type: cell-based
T1 sequence (P36888 610-943 limits assumed): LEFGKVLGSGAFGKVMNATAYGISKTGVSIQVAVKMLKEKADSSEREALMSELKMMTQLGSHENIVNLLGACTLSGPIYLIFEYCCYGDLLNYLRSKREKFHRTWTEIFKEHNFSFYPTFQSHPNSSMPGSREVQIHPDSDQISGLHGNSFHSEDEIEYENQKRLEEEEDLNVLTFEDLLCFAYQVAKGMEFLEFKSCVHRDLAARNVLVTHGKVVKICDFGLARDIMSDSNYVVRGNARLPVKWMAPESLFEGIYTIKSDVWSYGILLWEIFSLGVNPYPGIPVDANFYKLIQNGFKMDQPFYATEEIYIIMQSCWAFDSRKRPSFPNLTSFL
Summary of the method: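 Steady-state trough plasma was drawn before dosing on Cycle 1 day 15. An FLT3-ITD-expressing AML cell line was incubated in this plasma. FLT3 phosphorylation was quantified against baseline plasma and reported as % of baseline. Drug level in the same sample was measured by mass spectrometry. Reference curve: normal donor plasma spiked with test compound, Molm-14 cells 1 h, immunoblot for pFLT3.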

FLT3 isoforms = settings: evaluation of additional kinases; cited from earlier work
rats = experiment: Pre-clinical toxicology study, daily oral gavage, rats; assay type: in vivo; settings: daily oral gavage for 14 days to 3 months

SMILES: CCc1nc(C(N)=O)c(Nc2ccc(N3CCC(N4CCN(C)CC4)CC3)c(OC)c2)nc1NC1CCOCC1 [gilteritinib]
- median time to achieve best response (R/R AML patients): 48 days

SMILES: Cn1cc(-c2nc(N[C@@H]3CCCC[C@@H]3N)c(F)c3c2C(=O)NC3)cn1 [mivavotinib]
- dose proportionality of plasma exposure ([1]; dose ranges studied, 60-160 mg QD or 60-80 mg BID): generally dose proportional
- Cmax ([1]; human, plasma, oral, 140 mg): 574 ng/mL and 1.07 µM
- Tmax ([1]; human, plasma, po): 1 to 3 h
- DLT (patients with R/R AML [2]; 60 mg BID, 8 patients): No episodes of DLT were observed
- drug-related SAE gastric hemorrhage (patients with R/R AML [2]; 3 patients, who received 80 mg BID): 7%
- maximum tolerated dose (MTD), BID dosing regimen (patients with R/R AML [2]; BID dosing regimen): 60 mg BID
- recommended phase II dose (RP2D) (patients with R/R AML [2]; QD dosing regimen): 140 mg QD
- maximum tolerated dose (MTD), QD dosing regimen (patients with R/R AML [2]; QD dosing up to 160 mg QD, per protocol): not reached
- on-study deaths (patients with R/R AML [2]; after informed consent and ≤28 days after last dose): 26
- patients with ≥1 TEAE assessed by the investigator as related to mivavotinib (patients with R/R AML [2]; all 43 patients): 84%
- intracranial bleeding considered grade ≥3 (patients with R/R AML [2]; all doses): 4 patients
- patients with GI tract bleeding considered grade ≥3 (patients with R/R AML [2]; all doses): 7 patients
- patients with GI-related or central nervous system-related bleeding event leading to study discontinuation (patients with R/R AML [2]; all doses): 9 patients
- patients with bleeding involving the GI tract (patients with R/R AML [2]; all doses): Thirteen
- patients with intracranial bleeding (patients with R/R AML [2]; all doses): Seven
- patients who discontinued mivavotinib due to a TEAE (patients with R/R AML [2]; all patients): 67%
- patients with drug-related SAE (patients with R/R AML [2]; all patients): 28%
- bleeding events leading to discontinuation considered related to mivavotinib (patients with R/R AML [2]; of 9 patients): 5
- fatal grade ≥3 bleeding events (patients with R/R AML [2]; of eleven patients with grade ≥3 bleeding events): 2
- median day of occurrence of all bleeding events (patients with R/R AML [2]; range -1 to 262): 22 days
- dose identified for expansion (lymphoma patients): 100 mg QD
- effect on platelet aggregation caused by adenosine diphosphate (human platelets): prevented aggregation
- effect on platelet aggregation caused by collagen (human platelets; 1.07 µM mivavotinib): prevented aggregation
- inhibition of platelet aggregation (human platelets; 0.107 mM mivavotinib): not observed
- effect on platelet aggregation caused by collagen (human platelets; 10.7 mM mivavotinib, collagen (2 mg/mL)): prevented aggregation
- reduction in marrow blast percentage, range (patients with R/R AML [3]; 13 patients with FLT3 mutations): 22.5-98.6%
- patients with PD (patients with R/R AML [3]; 33 response-evaluable patients): 5
- patients with clinical benefit despite PD (patients with R/R AML [3]; 33 response-evaluable patients): 4
- patients with stable disease (patients with R/R AML [3]; 33 response-evaluable patients): 19
- complete responses (4 with incomplete count recovery) (patients with R/R AML [3]; 43 patients enrolled): 5
- patients with a ≥50% reduction in peripheral blast count from baseline (patients with R/R AML [3]; BID dosing): 9 of 12
- patients with a ≥50% reduction in peripheral blast count from baseline (patients with R/R AML [3]; QD dosing): 12 of 21
- patients with a ≥50% reduction in peripheral blast count from baseline (patients with R/R AML [3]; across all dose levels): 21 of 33
- objective responses with incomplete count recovery (CRi) (patients with R/R AML [3]; of 19 patients with FLT3 mutations treated at 120, 140, or 160 mg QD or BID): 3
- dose at which GI mucosal hemorrhage was dose limiting (dogs): ≥ 10 mg/kg
- dose at which GI mucosal hemorrhage was present (dogs): ≥ 3 mg/kg
- in vivo FLT3 inhibition by PIA, comparison of dose levels (FLT3; 80 mg BID, trough plasma): most effective FLT3 inhibition
- consistent or sustained 90% FLT3 inhibition (FLT3; 140 mg QD or 60 mg BID): neither selected RP2D, 140 mg QD or 60 mg BID, achieved a consistent or sustained 90% FLT3 inhibition
- FLT3 inhibition (FLT3; 140 mg QD, by Cycle 1 day 15, initial evidence): at least 90%
- activity against FLT3 isoforms (FLT3 isoforms): 1.6 to 7.6 ng/mL
- dose at which GI mucosal hemorrhage was present (rats): ≥ 30 mg/kg
